Screening results from PubChem.
Rce1 inhib – yeast Ras-converting enzyme inhibition | Q03530 | AID 2563 | yeast membranes, quenched prenylated peptide cleavage fluorescence | actives 0.27% (n = 290,000) | calls only;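 active means fall in fluorescence gain of 50% or more versus controls, with final raw signal at or below 3038400; inconclusive means same 50% fall but final raw signal above 3038400; inactive means fall in fluorescence gain under 50%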;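 further: plate controls were neutral control wells for no effect and wells lacking membranes for full effect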
Target sequence (Q03530 whole entry, looked up): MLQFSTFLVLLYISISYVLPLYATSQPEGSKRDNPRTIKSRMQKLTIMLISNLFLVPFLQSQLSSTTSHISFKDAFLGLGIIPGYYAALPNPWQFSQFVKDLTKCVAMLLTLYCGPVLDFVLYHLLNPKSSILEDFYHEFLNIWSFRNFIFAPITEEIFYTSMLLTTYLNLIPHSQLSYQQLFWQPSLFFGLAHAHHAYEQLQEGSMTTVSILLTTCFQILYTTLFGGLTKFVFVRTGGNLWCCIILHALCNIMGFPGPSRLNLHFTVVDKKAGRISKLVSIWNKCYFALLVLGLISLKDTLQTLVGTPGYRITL
T cell modulator – T cell immune modulation candidate; 2C CD8+ T cell-vesicle binding, flow cytometry; stronger effect = lower value; actives 0.068% (n = 330,000); response (vesicle binding), % at 7 µM;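 active means response, share of CD8 T cells binding vesicles, and their 90th percentile fluorescence all below set limits, cut at about 80% in these data, passing the limit was not always enough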;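 further: values below 100% mean blocked vesicle binding to the CD8+ T cells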
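Assay system: 2C TCR transgenic mouse naive CD8+ T cells, MACS-purified | Read-out: CD8+ gate FL2 mean fluorescence as % of same-row positive control | Signal: High-throughput flow cytometry with anti-B7-1 and anti-CD8 staining | Timing: Binding step 1.5 h, 37 °C, antibody labelling 20 min, ice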
MEKK3 PB1 HTS – MEKK3-MEK5 PB1 interaction, increase or decrease | actives 1.4% (n = 290,000) | bead-based flow cytometry, Alexa488-MEK5 binding to MEKK3; actives lie on both sides; 0 = blocked by unlabeled MEK5, 100 = vehicle | AID 1529 | binding response (% of control), % at 10 µM;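 active means binding response more than 3 SD above or below the average of its plate-row segment, actives on both sides; inconclusive means wells at one plate position flagged as instrument error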;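 further: Alexa488 bead fluorescence after subtracting the streptavidin-only scavenger bead signal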
UCH37 DUB inh – human UCH37 deubiquitinating enzyme inhibition; actives 0.33% (n = 330,000); Q9Y5K5; inhibition, % (no concentration beside the values); purified proteasome/UCH37, Ub-AMC cleavage fluorescence;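 active means mean inhibition over replicate wells above about 20%, limit read from the data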;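 further: 0% = compound-free wells with enzyme and 100% = wells lacking proteasome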
Target sequence (Q9Y5K5 whole entry, looked up): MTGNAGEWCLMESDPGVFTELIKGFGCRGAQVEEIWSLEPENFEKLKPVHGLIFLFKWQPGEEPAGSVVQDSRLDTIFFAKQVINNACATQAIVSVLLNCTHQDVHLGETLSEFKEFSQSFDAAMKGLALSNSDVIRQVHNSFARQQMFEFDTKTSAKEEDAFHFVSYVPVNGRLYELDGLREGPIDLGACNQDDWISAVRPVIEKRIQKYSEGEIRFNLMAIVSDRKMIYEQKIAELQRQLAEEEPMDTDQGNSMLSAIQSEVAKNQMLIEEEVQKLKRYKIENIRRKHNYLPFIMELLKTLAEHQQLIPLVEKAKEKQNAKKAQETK
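Material: Human UCH37 enzyme supplied as purified proteasome complex | Schedule: 30 min compound-proteasome preincubation then 25 min substrate reaction, room temperature | Detection: AMC fluorescence from Ub-AMC cleavage, excitation 355 nm, emission 460 nm | Benchmarks: Wells without proteasome as full block, compound-free enzyme plus substrate as uninhibited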
MEKK2 WT-MEK5 – raises or lowers MEK5 binding to wildtype human MEKK2 PB1 domain; bead flow cytometry, Alexa488-MEK5 binding to MEKK2 WT; actives lie on both sides; binding response (% of control), % at 10 µM; actives 1.1% (n = 290,000); AID 1531; in the data active means binding response below about 67% or above about 130%; inconclusive means no clear call, values can overlap the other calls; inactive means in between
MEKK2 mut-MEK5 – signal of MEK5 binding to mutant human MEKK2 PB1 domain. bead flow cytometry, Alexa488-MEK5 binding to MEKK2 mutant. actives 0.35% (n = 290,000). AID 1530. percent response, % at 10 µM; in the data active means percent response above about 24%, passing the limit was not always enough
MEKK2wt confirm – raises or lowers MEK5 binding to wildtype human MEKK2, retest | shares compounds with MEKK3 PB1 HTS | bead flow cytometry, Alexa488-MEK5 binding to MEKK2 WT; actives lie on both sides | binding response (% of control), % at 10 µM | actives 2.4% (n = 5,900); in the data active means binding response below about 16% or above about 210%; inactive means in between
MEKK2mut confirm – signal of MEK5 binding to mutant human MEKK2, retest. shares compounds with MEKK3 PB1 HTS. bead flow cytometry, Alexa488-MEK5 binding to MEKK2 mutant. percent response, % at 10 µM. actives 2% (n = 5,900). AID 1893; in the data active means percent response mostly above about 71%, no sharp cut-off; inactive means mostly below about 38%;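 further: higher means compound restores mutant binding toward wildtype level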
MEKK3 confirm – confirmation of inhibitors of MEK5 binding to human MEKK3; binding response (% of control), % at 10 µM; actives 1.8% (n = 5,900); shares compounds with MEKK3 PB1 HTS; bead flow cytometry, Alexa488-MEK5 binding to MEKK3; stronger effect = lower value;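 active means binding response below 72% of control, or above a set upper limit, though filed actives all read lower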;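 further: 100% = DMSO only wells and 0% = binding blocked by excess unlabeled MEK5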
* hit, by the source's call; i = inactive; ? = inconclusive; · = no result given; + = active, no number; ! = not active in a repeat; [ ] = another dose, or the depositor's remark. Only some compounds are listed: those with a hit (about 2.5% of all), similar ones and a draw of the others.

SMILES	Rce1 inhib	T cell modulator	MEKK3 PB1 HTS	UCH37 DUB inh	MEKK2 WT-MEK5	MEKK2 mut-MEK5	MEKK2wt confirm	MEKK2mut confirm	MEKK3 confirm
CCCN1CCC(=O)N([C@H](CSc2ccc(C)cc2)c2ccccc2)CC1	i	619.1	115.0	0.9	157.0*	20.0	174.0	40.0	100.0
COc1cc2c(C(=O)NCCCN3CCN(c4cccc(Cl)c4)CC3)cn(C)c(=O)c2cc1OC	i	710.2	127.0*	3.9	146.0*	13.0	123.0	17.0	105.0
COc1nc(Nc2ccccc2F)nc(OC)n1	i	523.1	102.0	1.8	102.0	25.0*	105.0	1.0	101.0
COc1ccc(S(=O)(=O)NC(C)C)cc1C(=O)N1CCOCC1	i	303.4	92.0	-2.7	-2.0*[inhibitor]	-9.0	99.0	1.0	102.0
O=C(CSc1nnc(-c2cccnc2)s1)Nc1ccnc2ccccc12	i	146.6	103.0	1.2	109.0	9.0	·	·	·
COCc1[nH]nc2c1C1(C(=O)N(C)c3ccccc31)C(C#N)=C(N)O2 (stereo not drawn)	i	401.7	79.0*[inhibitor]	1.4	79.0	-5.0	106.0	4.0	103.0
Oc1ccccc1C=NCCN=Cc1ccccc1O	i	173.7	104.0	3.1	93.0	2.0	·	·	·
CCCCNC(=O)c1c(CSc2ccc(Cl)cc2)noc1C(=O)NCCC	i	375.1	·	2.0	·	·	·	·	·
CC(C)CC(=O)NC(=S)Nc1ccc(N2CCCC2)c(Cl)c1	i	581.6	62.0	0.6	67.0	-19.0	·	·	·
CCCn1c(N2CCN(C(=O)N3CCCCC3)CC2)nc2ccccc21	i	85.2	2.0*[inhibitor]	1.3	2.0*[inhibitor]	-18.0	104.0	1.0	101.0
COc1ccc(C=NNC(=O)c2cc(=O)[nH]c3ccccc23)cc1OC	·	·	·	-70.8	·	·	·	·	·
O=C(Nc1ccc(Cl)cc1)NC1CCCCC1Cc1ccco1 (stereo not drawn)	i	156.9	69.0*[inhibitor]	4.8	46.0*[inhibitor]	-9.0	112.0	18.0	105.0
Cc1ccc(NS(=O)(=O)c2ccc3c(c2)C(=O)c2ccccc2C3=O)c(C)c1	·	323.2	100.0	-2.9	103.0	-2.0	·	·	·
Cc1ccc(S(=O)(=O)c2c(N)n(-c3ccccc3)c3nc4ccccc4nc23)cc1	i	144.5	136.0*	·	102.0	0.0	94.0	2.0	92.0
Nc1nonc1-n1nnc(C(=O)NN=Cc2ccc(OCc3ccc(F)cc3)cc2)c1COc1ccccc1	·	·	·	-18.2	·	·	·	·	·
CC(=NNC(=O)c1nnn(-c2nonc2N)c1COc1ccc(F)cc1)c1ccc(Cl)cc1	·	·	·	-1.5	·	·	·	·	·
CCc1ccc(NC(=O)CSc2nnc(CNC(=O)c3c(F)cccc3Cl)o2)cc1	i	255.7	3.0*[inhibitor]	-1.0	3.0*[inhibitor]	-24.0	104.0	3.0	101.0
CN(C)c1ccc([C@@H]2[C@@H]([N+](=O)[O-])[C@H]3C=Cc4ccccc4N3[C@H]2C(=O)c2ccc(Cl)cc2)cc1	·	498.0	80.0	6.1	1.0*[inhibitor]	6.0	92.0	-3.0	94.0
CN(C)c1ccc(/C=N/NC(=O)c2ccc(NC(=O)c3ccccc3)cc2)cc1	·	312.8	73.0*[inhibitor]	·	80.0	-37.0	99.0	0.0	99.0
COc1ccc(NC(NC(=O)c2cccnc2)C(Cl)(Cl)Cl)cc1 (stereo not drawn)	i	473.2	98.0	3.5	93.0	-1.0	·	·	·
CC(=NNS(=O)(=O)c1ccc(C)cc1)c1cccs1	·	·	·	3.7	·	·	·	·	·
Clc1ccc(CO/N=C2\CCCc3nonc32)cc1	i	131.8	145.0*	·	109.0	1.0	101.0	-6.0	105.0
Cc1onc(-c2ccccc2)c1C(=O)NN=Cc1cc2c(cc1Br)OCO2	·	·	·	-0.2	·	·	·	·	·
COc1ccc(-c2nn(-c3ccccc3)cc2C=NNc2ccc3ccccc3n2)cc1OC	·	·	·	-80.0	·	·	·	·	·
CCOC(=O)C(=CNc1ccc(C(F)(F)F)cc1)C(=O)OCC	i	329.5	104.0	1.6	105.0	5.0	·	·	·
SMILES	Rce1 inhib	T cell modulator	MEKK3 PB1 HTS	UCH37 DUB inh	MEKK2 WT-MEK5	MEKK2 mut-MEK5	MEKK2wt confirm	MEKK2mut confirm	MEKK3 confirm
Cc1ccc(-c2cc(N)n3nc(-c4ccc(C)cc4)cc3n2)cc1	i	493.1	·	-38.4	·	·	·	·	·
CCOc1ccccc1N(CC(=O)NCCSc1ccccc1)S(C)(=O)=O	i	148.3	132.0*	4.4	119.0	1.0	103.0	0.0	107.0
O=C1Nc2ccccc2Nc2ccc([N+](=O)[O-])cc21	i	201.4	105.0	8.5	104.0	1.0	·	·	·
Cc1ccc(NC(=O)Cn2nc(-c3ccccc3)nc2-c2ccccc2)c(C)c1	i	234.3	150.0*	-1.8	108.0	1.0	105.0	7.0	104.0
CCOc1ccc(/C=C2\SC(=S)N(Nc3ccccc3)C2=O)cc1OC	i	173.9	128.0*	0.5	66.0	-2.0	65.0	-16.0	93.0
CC(C)c1ccc(N(C)C(=O)Cc2c(C(=O)O)n(C)c3ccccc23)cc1	i	109.6	1.0*[inhibitor]	3.9	-1.0*[inhibitor]	-15.0	100.0	1.0	100.0
COc1ccc(-c2cc(-c3nc4ccccn4c3NCc3ccccc3)ccc2OC)cc1	·	356.3	·	·	·	·	·	·	·
Cc1ccccc1CNC(=O)c1ccccc1NS(C)(=O)=O	i	427.1	116.0	-33.6	107.0	-6.0	·	·	·
Cc1ccc(-c2nc(C#N)c(NCc3cccc4c3OCO4)o2)cc1	i	263.7	70.0*[inhibitor]	-30.5	80.0	-17.0	94.0	-6.0	100.0
O=C(O)CC(NS(=O)(=O)c1c(F)cc(F)cc1Br)c1ccccc1Cl (stereo not drawn)	i	801.5	115.0	4.3	114.0	279.0*	101.0	-7.0	98.0
CCCCCCCCCCC[N+](C)(C)CC/C=C1/c2ccccc2Sc2ccc(Cl)cc21	+	287.2	97.0	·	278.0*	143.0*	195.0	60.0	111.0
COc1ccc(CN2C(=O)/C(=C/c3ccc(-c4ccc(Cl)c(C(=O)O)c4)o3)SC2=S)cc1	·	·	97.0	·	66.0	-14.0	·	·	·
CCC1CCCCN1C(=O)CSC1=NN2CCCC(=O)N=C2S1 (stereo not drawn)	·	436.4	132.0*	2.3	124.0	27.0	83.0	-10.0	83.0
Cc1ccc(S(=O)(=O)NCCNC(=O)CN2CCCC2)cc1	·	457.7	93.0	1.1	96.0	-5.0	·	·	·
CCOC(=O)/C(=C/C=C1\Sc2cc(C)c(C)cc2N1CC)C(C)=O	i	·	90.0	10.3	42.0*[inhibitor]	-22.0	87.0	-12.0	91.0
O=C(CCc1[nH]c2ccccc2c1Sc1ccccc1)NCCO	i	185.2	67.0*[inhibitor]	2.2	98.0	3.0	99.0	-3.0	104.0
